Experimental data published in ChEMBL document CHEMBL5058577, “EUbOPEN Chemogenomics Library 2 (Multiplex)” (2022).

Tested on: HEK-293T
Assay: Multiplex assay against HEK293T
Type: toxicity, cell-based
Settings: human
Procedure, shortened: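 Phenotypes for tubulin, mitochondrial mass and membrane permeability are expressed as per cents of healthy-nucleus cells. Cells were stained live at seeding with Hoechst33342, BioTracker Green Microtubule Cytoskeleton Dye, MitoTracker Red and Annexin V Alexa Fluor 680, then imaged after compound addition on a CQ1 microscope at 37°C and 5% CO2. Machine-learning gating in CellPathfinder separated Hoechst high-intensity objects from normal cells, divided normal cells by nuclear state (healthy, pyknosed, fragmented) and divided pyknosed cells into mitotic or apoptotic.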

[1] = 12 h, 1 µM, compound concentration 1 uM, replicate 1
[2] = 12 h, 1 µM, compound concentration 1 uM, replicate 2
[3] = 12 h, 10 µM, compound concentration 10 uM, replicate 1
[4] = 12 h, 10 µM, compound concentration 10 uM, replicate 2
[5] = 24 h, 1 µM, compound concentration 1 uM, replicate 1
[6] = 24 h, 1 µM, compound concentration 1 uM, replicate 2
[7] = 24 h, 10 µM, compound concentration 10 uM, replicate 1
[8] = 24 h, 10 µM, compound concentration 10 uM, replicate 2
[9] = 48 h, 1 µM, compound concentration 1 uM, replicate 1
[10] = 48 h, 1 µM, compound concentration 1 uM, replicate 2
[11] = 48 h, 10 µM, compound concentration 10 uM, replicate 1
[12] = 48 h, 10 µM, compound concentration 10 uM, replicate 2

Compound: O=S(=O)(c1ccccc1)c1cnc2c(N3CCNCC3)cccc2c1 [INTEPIRDINE]
- Population Apoptotic (%) [1]: 40%
- Population Fragmented Nuclei (%) [1]: 7%
- Population Healthy Nuclei (%) [1]: 80%
- Population Hoechst High Intensity Objects (%) [1]: 7%
- Population Membrane Permeable-Phenotype (%) [1]: 0%
- Population Mitochondria Different-Phenotype (%) [1]: 54%
- Population Mitotic Cells (%) [1]: 60%
- Population Normal (%) [1]: 92%
- Population Pyknosed Nuclei (%) [1]: 12%
- Population Tubulin-Different-Phenotype (%) [1]: 43%
- Total Cell Count [1]: 403
- Population Apoptotic (%) [2]: 50%
- Population Healthy Nuclei (%) [2]: 74%
- Population Hoechst High Intensity Objects (%) [2]: 10%
- Population Mitochondria Different-Phenotype (%) [2]: 69%
- Population Mitotic Cells (%) [2]: 50%
- Population Normal (%) [2]: 89%
- Population Pyknosed Nuclei (%) [2]: 17%
- Population Tubulin-Different-Phenotype (%) [2]: 23%
- Total Cell Count [2]: 336
- Population Apoptotic (%) [3]: 51%
- Population Fragmented Nuclei (%) [3]: 8%
- Population Healthy Nuclei (%) [3]: 72%
- Population Hoechst High Intensity Objects (%) [3]: 10%
- Population Membrane Permeable-Phenotype (%) [3]: 0%
- Population Mitochondria Different-Phenotype (%) [3]: 70%
- Population Mitotic Cells (%) [3]: 48%
- Population Normal (%) [3]: 89%
- Population Pyknosed Nuclei (%) [3]: 18%
- Population Tubulin-Different-Phenotype (%) [3]: 58%
- Total Cell Count [3]: 326
- Population Apoptotic (%) [4]: 46%
- Population Fragmented Nuclei (%) [4]: 4%
- Population Healthy Nuclei (%) [4]: 79%
- Population Hoechst High Intensity Objects (%) [4]: 7%
- Population Mitochondria Different-Phenotype (%) [4]: 76%
- Population Mitotic Cells (%) [4]: 53%
- Population Normal (%) [4]: 92%
- Population Pyknosed Nuclei (%) [4]: 15%
- Population Tubulin-Different-Phenotype (%) [4]: 50%
- Total Cell Count [4]: 349
- Population Apoptotic (%) [5]: 28%
- Population Fragmented Nuclei (%) [5]: 6%
- Population Healthy Nuclei (%) [5]: 80%
- Population Hoechst High Intensity Objects (%) [5]: 5%
- Population Membrane Permeable-Phenotype (%) [5]: 0%
- Population Mitochondria Different-Phenotype (%) [5]: 35%
- Population Mitotic Cells (%) [5]: 71%
- Population Normal (%) [5]: 94%
- Population Pyknosed Nuclei (%) [5]: 12%
- Population Tubulin-Different-Phenotype (%) [5]: 26%
- Total Cell Count [5]: 530
- Population Apoptotic (%) [6]: 58%
- Population Fragmented Nuclei (%) [6]: 7%
- Population Healthy Nuclei (%) [6]: 85%
- Population Mitochondria Different-Phenotype (%) [6]: 43%
- Population Mitotic Cells (%) [6]: 41%
- Population Pyknosed Nuclei (%) [6]: 7%
- Population Tubulin-Different-Phenotype (%) [6]: 14%
- Total Cell Count [6]: 416
- Population Apoptotic (%) [7]: 52%
- Population Fragmented Nuclei (%) [7]: 11%
- Population Healthy Nuclei (%) [7]: 75%
- Population Hoechst High Intensity Objects (%) [7]: 6%
- Population Membrane Permeable-Phenotype (%) [7]: 0%
- Population Mitochondria Different-Phenotype (%) [7]: 50%
- Population Mitotic Cells (%) [7]: 47%
- Population Normal (%) [7]: 93%
- Population Pyknosed Nuclei (%) [7]: 12%
- Population Tubulin-Different-Phenotype (%) [7]: 33%
- Total Cell Count [7]: 439
- Population Apoptotic (%) [8]: 51%
- Population Fragmented Nuclei (%) [8]: 9%
- Population Healthy Nuclei (%) [8]: 82%
- Population Hoechst High Intensity Objects (%) [8]: 4%
- Population Mitochondria Different-Phenotype (%) [8]: 61%
- Population Mitotic Cells (%) [8]: 48%
- Population Normal (%) [8]: 95%
- Population Pyknosed Nuclei (%) [8]: 8%
- Population Tubulin-Different-Phenotype (%) [8]: 42%
- Total Cell Count [8]: 458
- Population Apoptotic (%) [9]: 17%
- Population Fragmented Nuclei (%) [9]: 12%
- Population Healthy Nuclei (%) [9]: 80%
- Population Hoechst High Intensity Objects (%) [9]: 4%
- Population Membrane Permeable-Phenotype (%) [9]: 1%
- Population Mitochondria Different-Phenotype (%) [9]: 25%
- Population Mitotic Cells (%) [9]: 82%
- Population Normal (%) [9]: 95%
- Population Pyknosed Nuclei (%) [9]: 7%
- Population Tubulin-Different-Phenotype (%) [9]: 16%
- Total Cell Count [9]: 866
- Population Apoptotic (%) [10]: 25%
- Population Fragmented Nuclei (%) [10]: 13%
- Population Healthy Nuclei (%) [10]: 79%
- Population Hoechst High Intensity Objects (%) [10]: 3%
- Population Membrane Permeable-Phenotype (%) [10]: 0%
- Population Mitochondria Different-Phenotype (%) [10]: 26%
- Population Mitotic Cells (%) [10]: 75%
- Population Normal (%) [10]: 96%
- Population Pyknosed Nuclei (%) [10]: 6%
- Population Tubulin-Different-Phenotype (%) [10]: 12%
- Total Cell Count [10]: 641
- Population Apoptotic (%) [11]: 40%
- Population Fragmented Nuclei (%) [11]: 14%
- Population Healthy Nuclei (%) [11]: 75%
- Population Hoechst High Intensity Objects (%) [11]: 4%
- Population Membrane Permeable-Phenotype (%) [11]: 0%
- Population Mitochondria Different-Phenotype (%) [11]: 45%
- Population Mitotic Cells (%) [11]: 59%
- Population Normal (%) [11]: 95%
- Population Pyknosed Nuclei (%) [11]: 10%
- Population Tubulin-Different-Phenotype (%) [11]: 30%
- Total Cell Count [11]: 606
- Population Apoptotic (%) [12]: 18%
- Population Fragmented Nuclei (%) [12]: 11%
- Population Healthy Nuclei (%) [12]: 82%
- Population Mitochondria Different-Phenotype (%) [12]: 38%
- Population Mitotic Cells (%) [12]: 81%
- Population Pyknosed Nuclei (%) [12]: 5%
- Population Tubulin-Different-Phenotype (%) [12]: 27%
- Total Cell Count [12]: 673
